Key:
[1] = molecular target: PbIMPDH-B (IMPDH-B from P. brevicompactum) (Penicillium brevicompactum, UniProt F1DBB2); experiment: biochemical
[2] = system: NC(=O)c1ccc[n+]([C@@H]2O[C@H](COP(=O)([O-])OP(=O)(O)OC[C@H]3O[C@@H](n4cnc5c(N)ncnc54)[C@H](O)[C@@H]3O)[C@@H](O)[C@H]2O)c1; experiment: cells, lysate or membranes named; settings: pH 8.0
[3] = molecular target: AnImdA Tyr411 substituted with Phe (Aspergillus nidulans, UniProt C8V6R6, Y186F); experiment: MPA inhibition of AnImdA variant 411*; assay type: biochemical
[4] = molecular target: PbIMPDH-A Tyr411 substituted with Phe (Penicillium brevicompactum, UniProt A0A9W9QLZ9, Y425F); experiment: MPA inhibition of PbIMPDH-A variant 411*; assay type: biochemical; settings: read-out: IC50, 411*, PbIMPDH-A Tyr411 to Phe
Imd2 = Imd2 from Saccharomyces cerevisiae; cited from earlier work
[5] = system: E. coli ΔguaB expressing PbIMPDH-B; experiment: Bacterial complementation assay with MPA; assay type: cell-based; settings: 100 μM MPA, no guanosine
How it was run: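 E. coli BL21(DE3) ΔguaB host (no endogenous IMPDH) carrying N-terminal His6-tagged fungal IMPDH on a pET28-derived vector. Overnight LB cultures with 25 μg/ml kanamycin; 1:20 serial dilutions spotted on M9 minimal medium with 0.5% casamino acids, 100 μg/ml L-tryptophan, 0.1% thiamin, kanamycin, 66 μM IPTG, ± 100 μM MPA; guanosine plates get 50 μg/ml. Incubated overnight at 37°C, then at room temperature; growth scored.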

[6] = molecular target: PbIMPDH-B Phe411 substituted with Tyr (Penicillium brevicompactum, UniProt F1DBB2, F415Y); experiment: MPA inhibition of PbIMPDH-B variant 411*; assay type: biochemical
Sequence of PbIMPDH-B Phe411 substituted with Tyr (F1DBB2 whole entry F415Y): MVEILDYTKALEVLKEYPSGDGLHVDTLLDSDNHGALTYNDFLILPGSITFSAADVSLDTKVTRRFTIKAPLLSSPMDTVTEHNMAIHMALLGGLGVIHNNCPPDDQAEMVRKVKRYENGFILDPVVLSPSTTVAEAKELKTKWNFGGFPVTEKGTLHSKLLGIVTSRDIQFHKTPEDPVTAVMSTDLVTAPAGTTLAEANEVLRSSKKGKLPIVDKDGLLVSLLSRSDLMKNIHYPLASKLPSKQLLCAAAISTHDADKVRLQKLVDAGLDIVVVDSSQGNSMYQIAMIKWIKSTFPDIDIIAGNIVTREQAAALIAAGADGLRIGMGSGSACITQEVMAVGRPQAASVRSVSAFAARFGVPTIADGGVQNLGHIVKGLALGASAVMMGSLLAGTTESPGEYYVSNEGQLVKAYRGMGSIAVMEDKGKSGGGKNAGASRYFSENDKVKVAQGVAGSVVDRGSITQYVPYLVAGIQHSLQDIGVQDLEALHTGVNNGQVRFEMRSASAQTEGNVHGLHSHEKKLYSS

[7] = molecular target: PcIMPDH-A (IMPDH-A from Penicillium chrysogenum) (Penicillium chrysogenum, UniProt B6HC24); experiment: biochemical
Imd3 = Imd3 from Saccharomyces cerevisiae; cited from earlier work
[8] = molecular target: AnImdA (IMPDH from Aspergillus nidulans) (Aspergillus nidulans, UniProt C8V6R6); experiment: biochemical
[9] = system: AnImdA, PcIMPDH-A and PcIMPDH-B; experiment: MPA inhibition of the MPA-sensitive fungal IMPDHs; assay type: biochemical; settings: range over AnImdA
[10] = molecular target: PbIMPDH-A (IMPDH-A from Penicillium brevicompactum) (Penicillium brevicompactum, UniProt A0A9W9QLZ9); experiment: IMPDH enzyme assay; assay type: biochemical
[11] = cited from earlier work
[12] = molecular target: PcIMPDH-B (IMPDH-B from P. chrysogenum) (Penicillium chrysogenum, UniProt B6H451); experiment: biochemical
P. chrysogenum = experiment: Spot assay to determine sensitivity towards MPA; assay type: cell-based, Penicillium chrysogenum; settings: CYA plates with 200 μg/ml MPA (method) / 6.2 μM MPA (legend of Figure 2A), 25°C
How it was run: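 Strain IBT5857 spores harvested into sterile water. 10-fold serial dilutions spotted onto CYA with or without MPA, most concentrated spot ~10⁶ spores. MPA stock was 25 mg/ml in methanol, and every plate held 0.8% (v/v) methanol. Stock and plates were made just before spotting to avoid MPA degradation. Grown at 25°C; growth of dilution series scored.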

Sequence of PbIMPDH-B (IMPDH-B from P. brevicompactum) (F1DBB2 whole entry): as the sequence (F1DBB2 whole entry F415Y) above, with Y415F counted along it

Compound: NC(=O)c1ccc[n+]([C@@H]2O[C@H](COP(=O)([O-])OP(=O)(O)OC[C@H]3O[C@@H](n4cnc5c(N)ncnc54)[C@H](O)[C@@H]3O)[C@@H](O)[C@H]2O)c1 [NAD^+, nicotinamide adenine dinucleotide]
- Km ([1]; read-out: KM (NAD^+), PbIMPDH-B): 790 ± 140 µM

Compound: AnImdA (IMPDH from Aspergillus nidulans) (Aspergillus nidulans FGSC A4)
- Km ([2]; other: AnImdA): 170 ± 70 µM
- kcat/Km ([2]; other: AnImdA): 4,400 ± 100 M^−1s^−1

Compound: PcIMPDH-A (IMPDH-A from Penicillium chrysogenum) (Penicillium rubens Wisconsin 54-1255)
- Km ([2]; other: PcIMPDH-A): 290 ± 60 µM
- kcat/Km ([2]; other: PcIMPDH-A): 2900 ± 300 M⁻¹ s⁻¹

Compound: COc1c(C)c2c(c(O)c1C/C=C(\C)CCC(=O)O)C(=O)OC2 [MPA, mycophenolic acid]
- IC50 [3]: 26 ± 2 nM
- IC50 [4]: 160 ± 20 nM
- IC50 (Imd2): 70000 nM
- growth on minimal media with MPA [5]: resistant
- IC50 [6]: 25000 ± 2000 nM
- IC50 [7]: 36 ± 4 nM
- IC50 (Imd3): 500 nM
- IC50 [8]: 26 ± 2 nM
- IC50 [9]: 26 to 60 nM
- fold more resistant to MPA ([10]; PbIMPDH-A versus IMPDHs from the other filamentous fungi): 10 fold
- IC50 ([10]; read-out: IC50 (MPA), WT PbIMPDH-A, saturating IMP, half-saturating NAD^+, 25°C): 430 ± 30 nM
- IC50 [1]: 27000 ± 9000 nM
- increase of IMP concentrations in the presence of MPA [11]: 10-35 fold
- IC50 [12]: 60 ± 10 nM
- sensitivity towards MPA (growth of spore dilutions) (P. chrysogenum): more resistant to MPA than A. nidulans

Compound: PcIMPDH-B (IMPDH-B from P. chrysogenum) (Penicillium rubens Wisconsin 54-1255)
- Km ([2]; other: PcIMPDH-B): 640 ± 130 µM
- kcat/Km ([2]; other: PcIMPDH-B): 11 ± 6 M⁻¹ s⁻¹
